Dynein transport – dynein cargo transport inhibition; 3617.4 mouse cells, GR-EGFP nuclear translocation imaging; test concentration mostly 20 µM; stimulated with dexamethasone, 1 µM; active compounds read low; z-score, hits read low; 220,000 compounds, 0.47% hits;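 active = plate z-score of nuclear minus cytoplasmic receptor signal below a set negative limit, without overly bright fluorescence or cell loss, cut at about -3.5 in these data, passing the limit was not always enough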;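 also: z-score of nuclear minus cytoplasmic ring GR-EGFP intensity difference per well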
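Also added: dexamethasone, 1.0 µM final. Medium: tet-free, stripped-serum medium. Detection: fixed, Hoechst-stained cells imaged at 10x for EGFP. Read-out: nuclear-to-cytoplasmic GR-EGFP distribution per well. Times: induction 48 h, compound 1 h, agonist 30 min.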
HCT116 bCat-KO – beta-catenin-lacking colon tumor cell growth suppression. HCT116 beta-catenin knockout viability, CellTiter-Glo, 60 h; active compounds read low. viability, % at 10 µM. 140,000 compounds, 1.5% hits. AID 818;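 active = viability at or under a set limit, the compound median less 4 SD, cut at about 6% in these data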
Autophagy HCS – modulators of autophagy; MEF GFP-LC3 puncta imaging; test concentration mostly 10 µM; calls only at 10 µM (by protocol); 190,000 compounds, 0.98% hits; AID 463193;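 active = percentage of spot-positive cells more than 3 SD above its plate mean, without a fluorescence outlier flag or 80% toxicity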
HCT116 PTEN-null – growth suppressors of cells with PTEN tumor suppressor deletion. AID 827. HCT116 PTEN-null viability, CellTiter-Glo, 60 h; active compounds read low. viability, % at 10 µM. 140,000 compounds, 1.2% hits;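 active = viability at or below a set limit, 4 SD under the median of all tested compounds, cut at about 3.7% in these data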;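 also: PTEN knockout HCT116 line with beta catenin targeted HCT116 as companion control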
L major viab – Leishmania major promastigote growth inhibition; Leishmania major promastigotes, resazurin fluorescence viability; inhibition, % at 10 µM; 200,000 compounds, 9% hits; AID 1063; in the data active = inhibition above about 50%;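 also: promastigotes grown with compound for 44 hours at 28 °C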
Of the large screens only hits and unclear results are named; the others gave an inactive call. Hits are enriched below; roughly 9.2% of the tested compounds scored in any of these assays.

COc1ccc(S(=O)(=O)N(C)C)cc1NC(=O)Cc1cccs1	none (no result: HCT116 bCat-KO, HCT116 PTEN-null)
CN(C)c1ccc(/C=C2/NC(=O)NC2=O)cc1	none
CC(=O)Nc1ccc(NC(=O)CN(c2ccc(C(C)C)cc2)S(=O)(=O)c2ccccc2)cc1	none (no result: HCT116 bCat-KO, HCT116 PTEN-null)
CN1CC(=O)N(CC(=O)Nc2cc(Cl)cc(Cl)c2)C1=O	none (no result: HCT116 bCat-KO, HCT116 PTEN-null)
O=C(CNc1ccccc1)N/N=C/c1cn(-c2ccccc2)nc1-c1ccccc1	L major viab 69
Cn1c(Cl)c(/C=N/OC(=O)C2CC2)c2ccccc21	none (no result: HCT116 bCat-KO, HCT116 PTEN-null)
COc1ccc(-c2[nH]n(-c3ccc([N+](=O)[O-])cc3)c(=O)c2C=NCCN2CCNCC2)cc1	none (no result: HCT116 bCat-KO, HCT116 PTEN-null)
C#CCN1C(=O)C(O)(CC(=O)/C=C/c2ccco2)c2ccccc21 (stereo not given)	none (no result: HCT116 bCat-KO, HCT116 PTEN-null)
COC(=O)c1cc2c(ccn2-c2ccc(F)cc2)n1Cc1ccc(OC(C)=O)cc1	L major viab 93
COc1cc2c(C(=O)N3CCN(c4cccc(Cl)c4)CC3)cn(C)c(=O)c2cc1OC	none
Cc1nc(Nc2ccccc2C(F)(F)F)sc1C(=O)N(C)C	none (no result: HCT116 bCat-KO, HCT116 PTEN-null)
COc1ccc(C2C(C#N)=C(N)N(c3sc4c(c3C#N)CCCC4)C3=C2C(=O)CC(C)(C)C3)cc1OC (stereo not given)	none
CC(C)c1ccc(S(=O)(=O)/N=C2/C=C(Sc3ncn[nH]3)C(=O)c3ccccc32)cc1	Dynein transport -5.3, HCT116 bCat-KO 2.1, L major viab 99
C/C(CCC1CC(C)OC1=O)=N/Nc1nc(-c2ccccc2)cs1 (stereo not given)	L major viab 76
O=C(Nc1nc(-c2nc3ccccc3s2)cs1)c1ccc(S(=O)(=O)N2CCOCC2)cc1	L major viab 52
CCOCCN1CCN(c2c(C)c(C)nc3cc(-c4cc(OC)cc(OC)c4)nn23)CC1	L major viab 83
Fc1ccc(Nc2nc(NCc3ccco3)c3ccccc3n2)cc1	none (no result: HCT116 bCat-KO, Autophagy HCS, HCT116 PTEN-null, L major viab)
Cc1ccc(-c2nn(C)c(=O)c3ccccc23)cc1S(=O)(=O)NCCN1CCOCC1	L major viab 64.8
COC(=O)c1ccc(N)c(N=CC2=C(O)CC(C)(C)CC2=O)c1	none
COc1ccccc1N1CCN(C(c2cccs2)C(C)NC(=O)c2ccco2)CC1 (stereo not given)	none (no result: HCT116 bCat-KO, Autophagy HCS, HCT116 PTEN-null, L major viab)
OCCNC1=NCCN1	none
CN(C)/C=C/C1=CC(=O)CC(C)(C)C1	none (no result: HCT116 bCat-KO, HCT116 PTEN-null)
CC(Nc1ccccc1)c1cc(Cl)ccc1O (stereo not given)	L major viab 96
O=C(Oc1cccc(NC(=O)c2cccs2)c1)c1cccc(S(=O)(=O)N2CCCC2)c1	L major viab 62
CN(CCCNC(=O)c1cc2c(Cl)nc3ccccc3c2s1)Cc1ccccc1	L major viab 93.3 (no result: HCT116 bCat-KO, HCT116 PTEN-null)
Cc1ccccc1Nc1nc(N)nc(CN(C)Cc2ccccc2Cl)n1	L major viab 51
CC(C)(C)C1CCC(OCC(O)CN2CCN(c3ccccn3)CC2)CC1 (stereo not given)	L major viab 94 (no result: HCT116 bCat-KO, HCT116 PTEN-null)
CC(C)C(=O)Nc1ccccc1C(=O)N/N=C/c1ccc([N+](=O)[O-])cc1	L major viab 52
O=C(N/N=C/c1cccc(OC(=O)N2CCOCC2)c1)c1cccs1	none
CC1=C(C)/C(=N\OS(=O)(=O)c2ccc(C)cc2)C=CC1=O	Dynein transport -3.65, HCT116 bCat-KO 1.8, HCT116 PTEN-null 1.7, L major viab 100.5
O=C(CSc1ncc(-c2ccc(F)cc2)n1Cc1ccco1)Nc1ccc2c(c1)OCO2	L major viab 60
COc1ccc(/C=C/C(O)=C(\C#N)c2nnc(N3CCOCC3)n2-c2ccccc2)cc1OC	none (no result: HCT116 bCat-KO, HCT116 PTEN-null)
N/C(=N\OC(=O)C1CC1)c1ccc([N+](=O)[O-])s1	none (no result: HCT116 bCat-KO, Autophagy HCS, HCT116 PTEN-null, L major viab)
COC(=O)c1ccc(N2C(=O)Nc3ccccc3N2O)cc1	none (no result: HCT116 bCat-KO, HCT116 PTEN-null)
Brc1ccc2[nH]c3c(N4CCc5ccccc5C4)ncnc3c2c1	none
COc1cc(NC(=O)c2cc3c(Cl)nc4ccccc4c3s2)cc(OC)c1OC	L major viab 56.8
Cc1c(C)n(CC(O)CNc2ccccc2)c2ccccc12 (stereo not given)	none (no result: HCT116 bCat-KO, HCT116 PTEN-null)
CCOc1ccc(OCC)c(S(=O)(=O)N2CCC(C)CC2)c1	none
CCn1c(=O)c(C(=O)NNS(=O)(=O)c2ccc(C)cc2)c(O)c2ccccc21	L major viab 59
Cc1ccc(NC(=O)Cc2nc(CCl)cs2)cc1	L major viab 68
CCCCNC(=O)c1cc2c(-c3ccc(Cl)cc3)nn(C)c2s1	none
COc1ccc(CN(Cc2cccnc2)C(=S)NCCc2ccccc2)cc1OC	L major viab 100.2
COc1ccc(N(C(=O)c2cnccn2)C(C(=O)NC2CCCCC2)c2ccc(Cl)cc2)cc1 (stereo not given)	none (no result: HCT116 bCat-KO, HCT116 PTEN-null)
O=C(COC(=O)Cc1ccccc1[N+](=O)[O-])NCC1CCCCC1	none (no result: HCT116 bCat-KO, HCT116 PTEN-null)
CC1(C)CC(=O)c2cc(C(=O)NCc3ccco3)c(=O)n(-c3ccc(Cl)cc3)c2C1	none
O=C(C1CCN(Cc2ccc(Cl)cc2)CC1)N1CCN(C(c2ccccc2)c2ccccc2)CC1	L major viab 88
COc1ccc(NC(=O)c2cc3c(Cl)nc4ccccc4c3s2)c(OC)c1	none
CCN(CC)c1ccc2c(C)c(Cl)c(=O)oc2c1	none (no result: HCT116 bCat-KO, HCT116 PTEN-null)
COc1ccc(-c2nnc(SCC(=O)N(Cc3ccccc3)C(C)(C)C)o2)cc1OC	L major viab 57
CCCCC(c1nnnn1Cc1ccco1)N1CCN(C(=O)c2ccco2)CC1 (stereo not given)	L major viab 59
COCCn1c(N/N=C(C)/C=C/c2ccccc2)nc2c1c(=O)[nH]c(=O)n2C	none (no result: HCT116 bCat-KO, HCT116 PTEN-null)
COc1ccc(C(=O)CSc2nnc(C3CCCCC3)n2N)c(OC)c1	L major viab 53
COc1cc2c3c(c1)-c1c(sn(-c4cc(OC)ccc4OC)c1=S)C(C)(C)N3C(=O)C2=O	HCT116 bCat-KO 2.4, HCT116 PTEN-null 1.2
O=C(Cn1cncn1)N/N=C/c1cccc(Cl)c1	none (no result: HCT116 bCat-KO, Autophagy HCS, HCT116 PTEN-null, L major viab)
CCOC(=O)CNS(=O)(=O)c1cc(-c2nn(C)c(=O)c3ccccc23)ccc1C	none
CSc1nn2cc(CCN3CCOCC3)c(-c3ccc(F)cc3)nc2c1C#N	Autophagy HCS active (no result: HCT116 bCat-KO, HCT116 PTEN-null)
Cc1ccc(Cl)c(OCCN2CCCC(C)C2)c1 (stereo not given)	L major viab 91
Cc1cc(F)ccc1NC(=O)c1cccnc1	none (no result: HCT116 bCat-KO, HCT116 PTEN-null)
c1ccc(COc2cccc(CN3CCN(c4ccccn4)CC3)c2)cc1	L major viab 78.8
Cc1cccc(CN2CCN(CC(=O)NCCCN3CCN(c4ccc(F)cc4)CC3)C2=O)c1	L major viab 95
CC(Sc1ccc2c(c1)OCCO2)C(=O)Nc1ccc(N2CCOCC2)cc1 (stereo not given)	none (no result: HCT116 bCat-KO, HCT116 PTEN-null)
COc1ccc(-c2nc3c(c(=O)[nH]c(=O)n3Cc3ccccc3)n2Cc2ccccc2)cc1	L major viab 99
O=C(OCCN1C(=O)c2cccc3c(N4CCOCC4)ccc(c23)C1=O)c1cc(Cl)cc(Cl)c1	Autophagy HCS active, L major viab 71
Cc1nn(C)c(C)c1N1C(=O)c2cccc3c(N)ccc(c23)C1=O	none
COc1ccc(N(C(=O)CCC(=O)Nc2cc(C)on2)C(C(=O)NC2CCCC2)c2ccco2)cc1 (stereo not given)	none (no result: HCT116 bCat-KO, HCT116 PTEN-null)
O=C(NCCCN1CCOCC1)c1cccnc1SCc1ccccc1Cl	none (no result: HCT116 bCat-KO, HCT116 PTEN-null)
CN(C)Cc1cccc([N+](=O)[O-])c1O	none (no result: HCT116 bCat-KO, Autophagy HCS, HCT116 PTEN-null, L major viab)
CCOC(CNC(=O)Cc1c(C)nc2c(-c3ccccc3)c(C)nn2c1C)OCC	none (no result: HCT116 bCat-KO, HCT116 PTEN-null)
COc1ccccc1Nc1nc(-c2c(C)nc3ncccn23)cs1	none (no result: HCT116 bCat-KO, HCT116 PTEN-null)
CCn1cc(C(=O)NCc2cccs2)c(=O)c2cc(S(=O)(=O)N3CCOCC3)ccc21	none (no result: HCT116 bCat-KO, Autophagy HCS, HCT116 PTEN-null, L major viab)
N#C/C(=C(/O)COC(=O)CCc1ccc(S(=O)(=O)N2CCOCC2)cc1)c1nc2ccccc2[nH]1	HCT116 bCat-KO 5.7
CC(C(=O)NCCc1ccc(F)cc1)N1CCN(Cc2ccccc2)CC1 (stereo not given)	L major viab 83 (no result: HCT116 bCat-KO, HCT116 PTEN-null)
